Screening data from PubChem BioAssay.
Rows were chosen to be rich in hits. Some 4.2% of all compounds tested hit in one or more screens of this group.
Rad51 HR inh: human RAD51 strand exchange inhibitors, primary screen, biochemical, fluorescence | DNA repair protein RAD51 homolog 1 (Homo sapiens), Q06609 | hRad51 DNA strand exchange, fluorescence dequenching | inhibition, % at 10 µM | 200,000 tested, 0.085% active;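 active = inhibition above 40% at the single screening dose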
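Read-out basis: percent inhibition relative to plate controls and blanks / Assay system: human Rad51 nucleoprotein filaments preassembled on unlabelled ssDNA / Timing: filaments 15 min 37 °C, then compound 30 min / Control set: per-plate controls and blanks / Technique: fluorescence dequenching at 485/520 nm / Compound: 10 µM final, single point / Also added: Fluorescein- and BHQ1-tagged 47-mer duplex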
KCC2 mod: KCC2 cotransporter modulators, thallium flux, primary screen, cell-based, HEK293 KCC2, FluoZin-2 fluorescence, MLSMR. 190,000 tested, 2.2% active. Solute carrier family 12 member 5 (Homo sapiens), Q9H2X9. B-score of Tl+ flux slope (higher = more flux/activation; lower = inhibition) at 10 µM. KCC2 cells, thallium flux FluoZin-2 fluorescence;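 active = thallium flux slope and its plate-corrected score both differing from the plate sample mean at a set confidence after two filtering rounds, in either direction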;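 note: slope of fluorescence scaled to starting intensity during 10 to 20 s after thallium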
Target sequence (Q9H2X9 whole entry, looked up): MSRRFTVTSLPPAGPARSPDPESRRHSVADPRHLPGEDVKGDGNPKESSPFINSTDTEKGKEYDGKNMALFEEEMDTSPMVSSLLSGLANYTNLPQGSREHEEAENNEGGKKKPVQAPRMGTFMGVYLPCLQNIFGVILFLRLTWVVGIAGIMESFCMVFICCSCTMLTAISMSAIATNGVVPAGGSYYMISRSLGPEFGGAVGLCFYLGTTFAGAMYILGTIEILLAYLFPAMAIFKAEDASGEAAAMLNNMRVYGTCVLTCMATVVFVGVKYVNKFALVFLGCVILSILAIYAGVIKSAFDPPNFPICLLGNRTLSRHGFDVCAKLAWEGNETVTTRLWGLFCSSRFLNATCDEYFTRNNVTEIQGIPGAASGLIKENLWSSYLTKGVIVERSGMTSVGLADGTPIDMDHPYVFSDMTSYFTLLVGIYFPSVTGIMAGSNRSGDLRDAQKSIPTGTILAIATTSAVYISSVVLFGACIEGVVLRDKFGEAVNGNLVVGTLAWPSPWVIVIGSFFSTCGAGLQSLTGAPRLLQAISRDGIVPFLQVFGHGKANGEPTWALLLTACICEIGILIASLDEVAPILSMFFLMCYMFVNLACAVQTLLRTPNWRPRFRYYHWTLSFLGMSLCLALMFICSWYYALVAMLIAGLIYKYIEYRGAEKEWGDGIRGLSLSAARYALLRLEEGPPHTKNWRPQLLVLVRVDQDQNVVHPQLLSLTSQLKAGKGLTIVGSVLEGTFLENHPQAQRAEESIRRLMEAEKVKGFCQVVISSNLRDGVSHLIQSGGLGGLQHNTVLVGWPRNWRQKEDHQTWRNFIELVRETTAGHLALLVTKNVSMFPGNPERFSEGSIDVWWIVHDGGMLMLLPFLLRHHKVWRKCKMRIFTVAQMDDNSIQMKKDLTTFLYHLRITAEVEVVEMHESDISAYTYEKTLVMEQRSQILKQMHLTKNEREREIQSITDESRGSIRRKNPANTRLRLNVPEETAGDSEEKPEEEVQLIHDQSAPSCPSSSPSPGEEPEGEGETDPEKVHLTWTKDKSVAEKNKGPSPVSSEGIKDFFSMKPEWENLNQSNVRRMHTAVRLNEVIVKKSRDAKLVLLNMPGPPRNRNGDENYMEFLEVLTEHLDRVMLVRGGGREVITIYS
WT yeast gro inh: growth inhibition of WT strain, primary screen, mitochondrial fusion inhibitor project, WT and mutant strains, chemical genetic; mitochondrial fusion phenotypic screen; inhibition, % at 10 µM; 190,000 tested, 2.1% active; AID 1362, 2008; in the data active = inhibition above about 58%; tested in S. cerevisiae
SKKanGAS inh: S. pyogenes SKKanGAS growth inhibitors in kanamycin, primary screen, streptokinase expression inhibitor project, SKKanGAS strain, BacTiter-Glo luminescence | inhibition, % at 7.5 µM | 300,000 tested, 1.3% active | 6 h;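 active = mean replicate score, as percent of positive control median, at least 50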;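 note: strain carries kanamycin resistance gene driven by streptokinase promoter and grows in 40 µg/ml kanamycin; loss of luminescence reflects streptokinase promoter inhibition or plain growth inhibition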
Autophagy HCS: autophagy modulators in MEF cells, primary screen, imaging, high-content, MEF GFP-LC3; MEF GFP-LC3 puncta imaging; test concentration mostly 10 µM; calls only at 10 µM (by protocol); 190,000 tested, 0.98% active; AID 463193, 2010;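 active = percentage of spot-positive cells more than 3 SD above its plate mean, without a fluorescence outlier flag or 80% toxicity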
Insulin prom up: insulin promoter activators in MIN6 cells, imaging, high-content screening, mouse beta cells; 190,000 tested, 0.3% active; MIN6 insulin promoter-GFP reporter; stronger effect = higher value; z-score at 5 µM; AID 1625, 2009;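 active = z-score above 3 at 5 µM with at least 500 cells counted in the well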
Hits are given with their value; – = inactive; ? = inconclusive; · = no result shown; + = active, no number; ! = not confirmed by another sample.

SMILES	Rad51 HR inh	KCC2 mod	WT yeast gro inh	SKKanGAS inh	Autophagy HCS	Insulin prom up
Cn1c(CCc2ccccc2)n[nH]c1=S	–	·	–	–	–	–
Cc1ccc(-c2nnc3n2CCCCC3)cc1	–	–	73.8	–	–	–
CS(=O)(=O)N(CC(=O)NCc1ccc2c(c1)OCO2)c1ccc(Cl)cc1	·	–	80	–	–	–
Cc1ccccc1-n1cnc2c(sc3nc(N4CCOCC4)c4c(c32)CCCC4)c1=O	–	–	·	–	·	–
C#CCn1c(=NC(=O)CN2C(=O)CCC2=O)sc2cc(S(N)(=O)=O)ccc21	–	–	–	–	–	–
COc1ccc2c(c1)C=C(C(=O)NCc1ccc(Cl)cc1)CO2	–	·	67.9	–	–	–
CC1(C)Cc2c(sc3c2c(N)nc(=S)n3Cc2ccccc2)CO1	–	–	–	–	–	–
O=C(NC(=S)Nc1ccc(N2CCOCC2)cc1)c1cccc(Cl)c1	·	6.9	–	–	–	–
CCCCC(=O)N(Cc1ccc(F)cc1)C1CCS(=O)(=O)C1 (stereo not drawn)	–	–	·	–	·	·
O=C(NC(=S)NCc1ccccc1)c1cccs1	·	·	·	–	·	·
O=C(CSc1nnc(CNC(=O)c2ccccc2)o1)Nc1ccc2c(c1)OCCO2	·	·	·	–	·	·
COc1ccc(-c2ccc(=O)n(CC(=O)NCC3COCCO3)n2)cc1 (stereo not drawn)	·	·	·	–	·	·
CC(C)/C(=N/Nc1ccccc1[N+](=O)[O-])c1ccccc1	–	–	64	56	–	–
Cc1[nH]n(-c2ccccc2)c(=O)c1/C=N/NC(=O)c1cccc(F)c1	·	·	·	68	·	·
COc1ccc(OC)c2sc(NNC(=O)C3COc4ccccc4O3)nc12 (stereo not drawn)	–	·	–	·	–	–
NC(=O)COC(=O)c1ccccc1Oc1ccccc1	–	–	–	–	–	–
CCN(C(=O)c1ccc2c(SCC(=O)O)c3c(nc2c1)CCC3)c1cc(Cl)ccc1OC	·	·	·	–	·	·
CC(=O)c1c(Cl)nc2ccc(Br)cc2c1-c1ccccc1	·	·	·	–	·	·
Cc1cc(SCC(=O)c2ccc(O)c(O)c2)n2nc(C)c(-c3ccccc3)c2n1	·	–	·	?	·	–
CC1=NN(c2ccccc2)C(=O)C1C(=O)c1ccccc1 (stereo not drawn)	–	–	–	–	–	–
CC(=O)N1N=C(c2ccc(Br)cc2)CC1c1cn(C)c2ccccc12 (stereo not drawn)	–	–	74	–	–	–
Cc1c(N/N=C(\C#N)C(=O)c2ccccc2)c(=O)n(-c2ccccc2)n1C	·	–	–	65.2	–	–
CN(C)C1(CNC(=S)Nc2ccccc2C(F)(F)F)CCCCC1	·	–	–	–	–	–
CCN(Cc1ccccc1)c1ccc(/C=N/N=C(N)N)cc1	–	–	–	–	–	·
COc1ccc(-c2nc(-c3cccs3)c(-c3cccs3)[nH]2)cc1OC	–	–	–	68	–	·
SMILES	Rad51 HR inh	KCC2 mod	WT yeast gro inh	SKKanGAS inh	Autophagy HCS	Insulin prom up
CNc1ccccc1C(=O)OC(C)C(=O)Nc1ccc(Cl)cn1 (stereo not drawn)	·	·	·	–	·	·
Cc1cc(NC(=O)CCCn2nc([N+](=O)[O-])c(Cl)c2C)no1	–	–	–	–	+	–
Cc1cc(C)c(S(=O)(=O)N(C)CC(=O)NCc2ccncc2)c(C)c1	–	–	–	–	–	–
Cc1cc(Br)c(OCc2ccc(C(=O)N/N=C3\CC4CC=CC34)cc2)c(Br)c1 (stereo not drawn)	–	–	76	68	–	·
Cc1cccc(C)c1NC(=S)NC(C)CCc1ccccc1 (stereo not drawn)	–	–	72.9	–	–	–
COc1ccc(S(=O)(=O)N2CCCC2CNC(=O)C(=O)NCc2ccccc2Cl)cc1 (stereo not drawn)	·	·	·	–	·	·
CCn1cc(C(=O)OCC(=O)OC2CC(C)CCC2C(C)C)c(=O)c2ccc(C)nc21 (stereo not drawn)	–	·	70.5	–	–	–
CN1CCc2c(sc(NC(=O)C3CCCN3S(=O)(=O)c3ccc(Cl)s3)c2C(N)=O)C1 (stereo not drawn)	·	·	·	–	·	·
CSc1ccccc1NC(=S)N/N=C/c1cccn1Cc1cccc(C)c1	·	·	63	–	–	–
OCCN1CCN(CCCN2c3ccccc3Sc3ccc(Cl)cc32)CC1	–	–	96	–	–	·
COc1ccc(-c2cc(-c3ccc(C)cc3)n[nH]2)c(O)c1	·	·	·	77	·	·
COC(=O)c1ccc(C(=O)OC)c(NC(=S)N2CCN(c3ccccn3)CC2)c1	–	–	–	–	–	–
Cc1ccc(NC(=O)C2CC(=O)Nc3ncnn32)c(C)c1 (stereo not drawn)	–	–	·	–	·	–
N[C@@H](Cc1cc(I)c(Oc2ccc(O)c(I)c2)c(I)c1)C(=O)O	–	–	–	62!	–	·
O=C(CNC(=S)NC(=O)c1cccc([N+](=O)[O-])c1)c1ccccc1	–	–	–	–	–	·
COc1ccc2c(C(=O)CN(C)C3CCCCC3)c[nH]c2c1	–	·	–	–	–	4.45
COc1ccccc1-c1nnc(Nc2nc3c(OC)cccc3s2)o1	–	4.15	–	91.4	–	·
CC(C)(C)c1ccc(/C=N/NC(=S)NCc2ccccc2)cc1	–	–	–	–	–	·
Cc1ccc(C)c(S(=O)(=O)N2CCCOC2CNC(=O)C(=O)NCc2ccccn2)c1 (stereo not drawn)	·	·	·	–	·	·
S=C(Nc1ccccc1)Nc1ccc(OCc2ccc(Cl)cc2Cl)cc1	–	·	–	–	–	–
Cc1cccc(-n2c(CCc3ccccc3)nnc2SCC(=O)c2ccccc2)c1	–	–	67.9	–	–	·
CCN(CC)C(=O)c1sc(NC(=O)c2ccoc2C)c(C(=O)OC)c1C	–	8.4	–	–	–	–
Cc1ccc(C=Nc2ccccc2C(N)=O)cc1	–	–	–	–	+	–
CCC(CC)NC(=O)c1oc2ccccc2c1COc1ccccc1	–	–	–	51.9	–	–
COc1ccc(NC(=S)NNC(=O)COc2ccc(Cl)cc2Cl)cc1	–	–	69	–	–	–
CCOC(=O)N1CCN(C(=O)Cn2c(=O)sc3ccccc32)CC1	–	–	–	–	–	–
COc1ccccc1-c1c(-c2ccc(OCC(=O)NN)cc2O)n[nH]c1C(F)(F)F	–	–	–	–	–	–
